In ChEMBL document CHEMBL4190374, “Structure-Function Evaluation of Imidazopyridine Derivatives Selective for δ-Subunit-Containing γ-Aminobutyric Acid Type A (GABAA) Receptors” (J Med Chem, 2018):

Legend:
[1] = target: Gamma-aminobutyric acid receptor subunit alpha-6/beta-3 (Rattus norvegicus, UniProt P30191+P63079); assay: Displacement of [3H]EBOB from rat GABA-A receptor alpha6beta3 expressed in HEK293 cell membranes after 90 mins by liquid scintillation counting analysis
In short: (§1)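 Crude membranes from HEK 293 cells transiently Ca-phosphate-transfected with rat subunit cDNAs, harvested at 48 h. Membranes (150-200 µg protein) incubated with 3 nM [3H]EBOB in 50 mM Tris/citrate pH 7.3 plus 0.2 M NaCl. Compound up to 10 µM, final DMSO 0.1%, no GABA, 90 min at 21 °C. Bound radioligand collected by GF/C filtration and counted by scintillation.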

[2] = target: Gamma-aminobutyric acid receptor subunit alpha-6/beta-3/gamma-2 (Rattus norvegicus, UniProt P18508+P30191+P63079); assay: Displacement of [3H]EBOB from rat GABA-A receptor alpha6beta3gamma2 expressed in HEK293 cell membranes after 90 mins by liquid scintillation counting analysis; in short: as §1
[3] = target: Gamma-aminobutyric acid receptor subunit alpha-6/beta-3/delta (Rattus norvegicus, UniProt P18506+P30191+P63079); assay: Displacement of [3H]EBOB from rat GABA-A receptor alpha6beta3delta expressed in HEK293 cell membranes after 90 mins by liquid scintillation counting analysis; in short: as §1
[4] = target: Gamma-aminobutyric acid receptor subunit alpha-6/beta-3 (Rattus norvegicus) (UniProt P30191+P63079); assay: Displacement of [3H]EBOB from rat GABA-A receptor alpha6beta3 expressed in HEK293 cell membranes up to 20 uM after 90 mins by liquid scintillation counting analysis relative to control
[5] = target: Gamma-aminobutyric acid receptor subunit alpha-6/beta-3/gamma-2 (Rattus norvegicus) (UniProt P18508+P30191+P63079); assay: Displacement of [3H]EBOB from rat GABA-A receptor alpha6beta3gamma2 expressed in HEK293 cell membranes up to 20 uM after 90 mins by liquid scintillation counting analysis relative to control
[6] = target: Gamma-aminobutyric acid receptor subunit alpha-6/beta-3/delta (Rattus norvegicus) (UniProt P18506+P30191+P63079); assay: Displacement of [3H]EBOB from rat GABA-A receptor alpha6beta3delta expressed in HEK293 cell membranes up to 20 uM after 90 mins by liquid scintillation counting analysis relative to control

Chain of Gamma-aminobutyric acid receptor subunit alpha-6/beta-3/gamma-2 (P18508 whole entry): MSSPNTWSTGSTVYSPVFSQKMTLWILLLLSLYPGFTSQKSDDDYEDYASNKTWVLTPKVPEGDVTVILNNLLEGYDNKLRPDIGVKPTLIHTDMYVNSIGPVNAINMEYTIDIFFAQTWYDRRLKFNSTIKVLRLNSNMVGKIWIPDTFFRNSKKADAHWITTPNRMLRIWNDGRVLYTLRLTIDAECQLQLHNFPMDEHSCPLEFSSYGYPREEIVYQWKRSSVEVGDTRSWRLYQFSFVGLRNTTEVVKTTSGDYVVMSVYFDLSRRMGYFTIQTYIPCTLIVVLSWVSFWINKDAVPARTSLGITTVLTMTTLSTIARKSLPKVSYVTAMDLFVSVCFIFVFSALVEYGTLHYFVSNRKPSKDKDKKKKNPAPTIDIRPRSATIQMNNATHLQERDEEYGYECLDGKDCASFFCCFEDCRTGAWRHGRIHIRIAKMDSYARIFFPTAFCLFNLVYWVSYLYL
Chain of Gamma-aminobutyric acid receptor subunit alpha-6/beta-3/gamma-2 (P30191 whole entry): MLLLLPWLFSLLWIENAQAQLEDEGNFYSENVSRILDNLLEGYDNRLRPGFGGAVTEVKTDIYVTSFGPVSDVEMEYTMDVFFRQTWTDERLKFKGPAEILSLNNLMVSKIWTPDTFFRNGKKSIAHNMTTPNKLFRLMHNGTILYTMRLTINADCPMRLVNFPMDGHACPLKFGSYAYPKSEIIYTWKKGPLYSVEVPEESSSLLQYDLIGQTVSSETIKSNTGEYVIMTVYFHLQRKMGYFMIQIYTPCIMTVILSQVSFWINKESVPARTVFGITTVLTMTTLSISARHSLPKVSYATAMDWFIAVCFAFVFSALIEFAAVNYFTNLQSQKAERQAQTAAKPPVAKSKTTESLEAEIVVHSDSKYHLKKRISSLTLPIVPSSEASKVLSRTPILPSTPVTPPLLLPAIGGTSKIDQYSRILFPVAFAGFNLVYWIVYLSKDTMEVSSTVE
Chain of Gamma-aminobutyric acid receptor subunit alpha-6/beta-3/gamma-2 (P63079 whole entry): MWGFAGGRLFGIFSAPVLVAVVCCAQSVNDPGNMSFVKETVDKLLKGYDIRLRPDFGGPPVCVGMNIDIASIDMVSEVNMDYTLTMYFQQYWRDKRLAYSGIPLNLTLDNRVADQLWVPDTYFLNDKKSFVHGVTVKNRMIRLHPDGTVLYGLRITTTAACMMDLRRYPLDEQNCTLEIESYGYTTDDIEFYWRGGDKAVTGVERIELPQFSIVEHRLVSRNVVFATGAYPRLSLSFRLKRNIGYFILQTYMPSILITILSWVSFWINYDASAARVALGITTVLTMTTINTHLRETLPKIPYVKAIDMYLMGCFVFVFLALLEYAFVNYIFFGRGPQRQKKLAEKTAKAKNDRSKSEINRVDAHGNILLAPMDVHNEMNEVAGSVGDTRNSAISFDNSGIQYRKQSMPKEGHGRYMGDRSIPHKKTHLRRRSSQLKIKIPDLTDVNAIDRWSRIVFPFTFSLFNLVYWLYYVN
Chain of Gamma-aminobutyric acid receptor subunit alpha-6/beta-3 (P30191 whole entry): as the sequence (P30191 whole entry) above
Chain of Gamma-aminobutyric acid receptor subunit alpha-6/beta-3 (P63079 whole entry): as the sequence (P63079 whole entry) above
Chain of Gamma-aminobutyric acid receptor subunit alpha-6/beta-3/delta (P18506 whole entry): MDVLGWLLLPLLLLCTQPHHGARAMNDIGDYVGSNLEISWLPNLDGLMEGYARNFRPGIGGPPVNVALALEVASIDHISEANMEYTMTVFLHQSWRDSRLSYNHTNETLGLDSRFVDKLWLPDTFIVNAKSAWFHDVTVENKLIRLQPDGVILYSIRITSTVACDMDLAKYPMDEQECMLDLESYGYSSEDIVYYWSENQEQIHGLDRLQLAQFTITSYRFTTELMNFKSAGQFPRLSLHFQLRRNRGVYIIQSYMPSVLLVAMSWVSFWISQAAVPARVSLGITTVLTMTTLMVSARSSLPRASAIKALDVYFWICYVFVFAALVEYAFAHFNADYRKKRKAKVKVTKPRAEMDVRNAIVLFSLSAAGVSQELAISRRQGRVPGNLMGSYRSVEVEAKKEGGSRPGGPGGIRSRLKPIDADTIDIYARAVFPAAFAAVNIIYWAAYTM
Chain of Gamma-aminobutyric acid receptor subunit alpha-6/beta-3/delta (P30191 whole entry): as the sequence (P30191 whole entry) above
Chain of Gamma-aminobutyric acid receptor subunit alpha-6/beta-3/delta (P63079 whole entry): as the sequence (P63079 whole entry) above

In the case of `O=C(Nc1c(-c2cccs2)nc2ccc(Br)cn12)C1CCCCC1`, the IC50 [1] is reported as 16 µM, the IC50 [2] is reported as 25 µM and the IC50 [3] is reported as 10.1 µM. The Imax [4] was 21%, the Imax [5] was > 89% and the Imax [6] was 85%.
